Data set [1] concerns Plasmodium falciparum Dd2. Put plainly: Antimalarial bioassay, 72 h parasite growth assay. In kind it is cell-based. To be noted: DD2, read-out: P. falciparum IC50. The essentials: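 72 h growth assay of test compounds on the drug-resistant Dd2 strain of Plasmodium falciparum, following an earlier protocol with minor modifications. Artemisinin was the positive control.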
For the next data set, the target named is NF-κB p65 subunit (Homo sapiens, UniProt Q04206). Put plainly: Enzyme-based ELISA NF-κB. In kind it is biochemical. Background: ELISA stands for enzyme-linked immunosorbent assay.
Data set [2] deals with human colon cancer (HT-29) cell line. Nature of the data set: Cytotoxicity assay against HT-29 human colon cancer cells. To be noted: for HT-29 ED50: HT-29 human colon cancer cells, > 20 µM considered inactive.
The test system is the same in data set [3].
The test system of data set [4] is Candida albicans (ATCC 18804). Put plainly: Antifungal bioassay, growth of the pathogenic yeast. In kind it is cell-based. To be noted: ATCC18804, read-out: growth inhibition of C. albicans cells.
A further data set relates to P. falciparum strain 3D7. The note with it: read-out: IC50, in vitro antimalarial activity; cited from earlier work.
Another data set has as its system Plasmodium falciparum. The note with it: cited from earlier work.
The mark [5] stands for this setting: read-out: NF-κB (p65) IC50, enzyme-based ELISA, > 20 µM considered inactive.

Like-named read-outs stand apart in the source and are kept apart here.

Sequence of NF-κB p65 subunit (Q04206 whole entry): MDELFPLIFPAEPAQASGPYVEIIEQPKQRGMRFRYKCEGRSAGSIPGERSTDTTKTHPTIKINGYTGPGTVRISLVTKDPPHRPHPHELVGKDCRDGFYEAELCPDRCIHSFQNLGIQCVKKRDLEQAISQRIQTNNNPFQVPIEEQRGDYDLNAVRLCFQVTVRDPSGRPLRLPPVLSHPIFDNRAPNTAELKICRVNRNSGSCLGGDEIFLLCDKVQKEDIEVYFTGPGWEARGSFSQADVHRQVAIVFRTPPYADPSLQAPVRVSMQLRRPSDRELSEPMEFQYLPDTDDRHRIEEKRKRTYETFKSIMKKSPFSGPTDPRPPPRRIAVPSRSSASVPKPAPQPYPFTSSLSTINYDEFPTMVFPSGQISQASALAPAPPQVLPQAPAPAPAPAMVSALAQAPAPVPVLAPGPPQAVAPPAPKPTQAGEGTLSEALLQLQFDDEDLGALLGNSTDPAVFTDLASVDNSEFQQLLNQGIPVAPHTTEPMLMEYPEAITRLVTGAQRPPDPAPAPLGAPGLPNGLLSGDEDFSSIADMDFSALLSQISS

As a reminder, the IC50 is the concentration that gives 50% inhibition. Take `C[C@@H]1CC[C@H]2[C@@H](C)C(=O)O[C@@H]3O[C@@]4(C)CC[C@@H]1[C@]32OO4` [Artemisinin, reference compound]: in data set [1], the IC50 amounted to 0.7 nM.
On to `C=C(C)C1CCC2(CO)CCC3(C)C(CCC4C5(C)CCC(OC(=O)/C=C/c6ccc(O)cc6)C(C)(CO)C5CCC43C)C12` (stereo not drawn) [Compound 1, 3-O-(E)-p-coumaroyl-23-hydroxybetulin], for which the IC50 at NF-κB p65 subunit (setting [5]) was over 20 µM. Further, the “HT-29 ED50” value in data set [2] was over 20 µM.
Take `C=C(C)C1CCC2(CO)CCC3(C)C(CCC4C5(C)CCC(OC(=O)/C=C/c6ccc(O)cc6)C(C)(CO)C5CCC43C)C12` (stereo not drawn) [Compound 2, 3-O-(E)-p-coumaroyl-23-hydroxy-3-epi-betulin]: the half-inhibitory concentration (IC50) at NF-κB p65 subunit (setting [5]) was over 20 µM. Also, the “cytotoxic effect against HT-29 cells (in words)” value in data set [2] (HT-29 cells) is on record as “marginal cytotoxic effects”. For the same compound, the “HT-29 ED50” value in data set [2] stood at 13.2 µM.
In the case of `C=C(C)C1CCC2(CO)CCC3(C)C(CCC4C5(C)CCC(OC(=O)/C=C\c6ccc(O)cc6)C(C)(CO)C5CCC43C)C12` (stereo not drawn) [Compound 3, 3-O-(Z)-p-coumaroyl-23-hydroxy-3-epi-betulin], the IC50 on NF-κB p65 subunit (setting [5]) was over 20 µM. In addition, the “HT-29 ED50” value in data set [2] is listed as 3.3 µM.
The like results for `C=C(C)C1CCC2(CO)CCC3(C)C(CCC4C5(C)CCC(O)C(C)(COC(=O)/C=C/c6ccc(O)cc6)C5CCC43C)C12` (stereo not drawn) [Compound 4, 23-O-(E)-p-coumaroyl-23-hydroxybetulin] were, in that order, over 20 µM and over 20 µM.
As to `C=C(C)C1CCC2(CO)CCC3(C)C(CCC4C5(C)CCC(O)C(C)(COC(=O)/C=C\c6ccc(O)cc6)C5CCC43C)C12` (stereo not drawn) [Compound 5, 23-O-(Z)-p-coumaroyl-23-hydroxybetulin], at NF-κB p65 subunit (setting [5]), the IC50 is over 20 µM. In addition, the “HT-29 ED50” value in data set [2] is 18.4 µM. The “cytotoxic effect against HT-29 cells (in words)” value in data set [3] is recorded as “marginal cytotoxic effects”.
As to `C=C(C)[C@@H]1CC[C@]2(CO)CC[C@]3(C)[C@H](CC[C@@H]4[C@@]5(C)CC[C@H](O)C(C)(C)[C@@H]5CC[C@]43C)[C@@H]12` [Compound 6, betulin], the values for the IC50 (against NF-κB p65 subunit; in data set [1]) were over 20 µM and over 10000 nM, respectively. Also, the “HT-29 ED50” value in data set [2] is reported as over 20 µM.
As for `C=C(C)[C@@H]1CC[C@]2(COC(C)=O)CC[C@]3(C)[C@H](CC[C@@H]4[C@@]5(C)CC[C@H](OC(C)=O)C(C)(C)[C@@H]5CC[C@]43C)[C@@H]12` [Compound 8, 3,28-O-diacetylbetulin], the 50% inhibitory concentration (IC50) on NF-κB p65 subunit (setting [5]) was over 20 µM. Besides, the “HT-29 ED50” value in data set [2] is over 20 µM.
On to `C=C(C)[C@@H]1CC[C@]2(CO)CC[C@]3(C)[C@H](CC[C@@H]4[C@@]5(C)CC[C@H](O)[C@@](C)(CO)[C@@H]5CC[C@]43C)[C@@H]12` [Compound 9, 23-hydroxybetulin], for which the IC50 at NF-κB p65 subunit (setting [5]) was found to be 4 µM. Also, in data set [2], the “HT-29 ED50” value is over 20 µM.
With `CC(=O)O[C@H]1C(=O)[C@@]2(C)[C@H]([C@H](OC(=O)c3ccccc3)[C@]3(O)C[C@H](OC(=O)[C@H](O)[C@@H](NC(=O)c4ccccc4)c4ccccc4)C(C)=C1C3(C)C)[C@]1(OC(C)=O)CO[C@@H]1C[C@@H]2O` [Paclitaxel, reference compound], the “HT-29 ED50” value in data set [2] was 0.001 µM.
In general, inhibition refers to the percentage by which the read-out fell short of the control. `C[C@@H]1[C@H](O)[C@@H](C)/C=C/C=C/C=C/C=C/C=C/C=C/C=C/[C@H](O[C@@H]2O[C@H](C)[C@@H](O)[C@H](N)[C@@H]2O)C[C@@H]2O[C@](O)(C[C@@H](O)C[C@@H](O)[C@H](O)CC[C@@H](O)C[C@@H](O)CC(=O)O[C@H]1C)C[C@H](O)[C@H]2C(=O)O` [amphotericin B]: the inhibition at 200 µg/mL in data set [4] amounted to 100%.
Consider `C=C(C)[C@@H]1CC[C@]2(C(=O)OC)CC[C@]3(C)[C@H](CC[C@@H]4[C@@]5(C)CC[C@H](O)C(C)(C)[C@@H]5CC[C@]43C)[C@@H]12` [its methylate], for which, in the data set with P. falciparum strain 3D7, the half-maximal inhibitory concentration (IC50) was 7 µM.
For “N-3-benzoyldihydrocyclomicrophylline F [Compound 7]”, on NF-κB p65 subunit (setting [5]), the IC50 was over 20 µM. Also, the “HT-29 ED50” value in data set [2] was 1.9 µM.
As to O-tigloylcyclovirobuxeine-B, the “IC50, in vitro antiplasmodial activity” value with Plasmodium falciparum was 0.46 µg/mL. Besides, the half-maximal inhibitory concentration (IC50) with Plasmodium falciparum (read-out: IC50, in vitro antiplasmodial activity) is 920 nM.

The record behind these values is paper PMC4545412 (Planta medica, 2015).
